ChEMBL document CHEMBL5120935, “Synthesis, Anti-Plasmodial Activities, and Mechanistic Insights of 4-Aminoquinoline-Triazolopyrimidine Hybrids” (ACS Med Chem Lett, 2022)

Tests used:
[1] = Selectivity index, ratio of IC50 for cytotoxicity against African green monkey Vero cells to IC50 for antiplasmodial activity against CQ-susceptible Plasmodium falciparum 3D7 infected in A+ human blood assessed as reduction in parasite growth measured after 72 hrs by HRP2 ELISA; assay type: toxicity, cell-based; settings: read-out: Selectivity Index
In short: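 Selectivity index calculated as the IC50 for cytotoxicity on Vero cells divided by the antiplasmodial IC50 against the 3D7 strain.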

[2] = tested on: Plasmodium falciparum; assay: Antiplasmodial activity against CQ-resistance Plasmodium falciparum W2 infected in A+ human blood assessed as reduction in parasite growth measured after 72 hrs by HRP2 ELISA; assay type: functional, organism-based
In short: (§1)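 IC50s against P. falciparum chloroquine-susceptible 3D7 and chloroquine-resistant W2 strains, each tested separately. Values are the mean and standard deviation of 6 to 9 independent experiments.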

[3] = Selectivity index, ratio of IC50 for cytotoxicity against African green monkey Vero cells to IC50 for antiplasmodial activity against CQ-resistance Plasmodium falciparum W2 infected in A+ human blood assessed as reduction in parasite growth measured after 72 hrs by HRP2 ELISA; assay type: toxicity, cell-based; settings: read-out: Selectivity Index
In short: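 Selectivity index calculated as the IC50 for cytotoxicity on Vero cells divided by the antiplasmodial IC50 against the W2 strain.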

[4] = Resistance index, ratio of IC50 for antiplasmodial activity against CQ-resistance Plasmodium falciparum W2 infected in A+ human blood to IC50 for antiplasmodial activity against CQ-susceptible Plasmodium falciparum 3D7 infected in A+ human blood; assay type: functional
In short: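 Resistance index calculated as IC50 against W2 divided by IC50 against 3D7, using the in vitro antiplasmodial IC50s measured for each strain.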

[5] = Cytotoxicity against African green monkey Vero cells; assay type: toxicity, cell-based; settings: African green monkey (Chlorocebus sabaeus)
[6] = tested on: Plasmodium falciparum; assay: Antiplasmodial activity against CQ-susceptible Plasmodium falciparum 3D7 infected in A+ human blood assessed as reduction in parasite growth measured after 72 hrs by HRP2 ELISA; assay type: functional, organism-based; settings: 3D7, Blood; in short: as §1

Cc1cc(NCCCNc2ccnc3cc(Cl)ccc23)n2ncnc2n1
selectivity ratio at 72 h [1]: 291 | IC50 [2]: 0.49 µM | selectivity ratio at 72 h [3]: 369 | Ratio IC50 [4]: 0.79 | IC50 [5]: 181 µM | IC50 [6]: 0.62 µM

Cc1cc(NCCCCCCCCNc2cc(C)nc3ncnn23)n2ncnc2n1
IC50 [2]: 49.4 µM | Ratio IC50 [4]: 1.08 | IC50 [6]: 45.8 µM

Cc1cc(N2CCN(c3ccnc4cc(Cl)ccc34)CC2)n2ncnc2n1
IC50 [2]: 12.9 µM | Ratio IC50 [4]: 1.02 | IC50 [6]: 12.6 µM

Cc1cc(NCCCCNc2ccnc3cc(Cl)ccc23)n2ncnc2n1
selectivity ratio at 72 h [1]: 927 | IC50 [2]: 0.42 µM | selectivity ratio at 72 h [3]: 596 | Ratio IC50 [4]: 1.56 | IC50 [5]: 250 µM | IC50 [6]: 0.27 µM

Cc1cc(NCCNc2cc(C)nc3ncnn23)n2ncnc2n1
IC50 [2]: 53.8 µM | Ratio IC50 [4]: 1.03 | IC50 [6]: 52.2 µM

Cc1cc(NCCCCNc2cc(C)nc3ncnn23)n2ncnc2n1
IC50 [2]: 11.8 µM | Ratio IC50 [4]: 0.94 | IC50 [6]: 12.5 µM

Cc1cc(NCCCCCCNc2ccnc3cc(Cl)ccc23)n2ncnc2n1
selectivity ratio at 72 h [1]: 1040 | IC50 [2]: 0.28 µM | selectivity ratio at 72 h [3]: 1110 | Ratio IC50 [4]: 0.93 | IC50 [5]: 311 µM | IC50 [6]: 0.3 µM

Cc1cc(NCCCCCCNc2cc(C)nc3ncnn23)n2ncnc2n1
IC50 [2]: 11.3 µM | Ratio IC50 [4]: 0.97 | IC50 [6]: 11.6 µM

Cc1cc(NCCNc2ccnc3cc(Cl)ccc23)n2ncnc2n1
IC50 [2]: 10.8 µM | Ratio IC50 [4]: 1.2 | IC50 [6]: 9 µM

Cc1cc(NCCCNc2cc(C)nc3ncnn23)n2ncnc2n1
IC50 [2]: 49.1 µM | Ratio IC50 [4]: 1.03 | IC50 [6]: 47.3 µM

Cc1cc(NCCCCCCCCNc2ccnc3cc(Cl)ccc23)n2ncnc2n1
selectivity ratio at 72 h [1]: 2060 | IC50 [2]: 0.2 µM | selectivity ratio at 72 h [3]: 1750 | Ratio IC50 [4]: 1.18 | IC50 [5]: 351 µM | IC50 [6]: 0.17 µM
